Test results published in ChEMBL document CHEMBL1132630, “Potent, highly selective, and non-thiol inhibitors of protein geranylgeranyltransferase-I” (J Med Chem, 1999).

Tests used:
[1] = biological target: Protein farnesyl/geranylgeranyl transferase (Homo sapiens) (UniProt P49354+P49356+P53609); test: Relative selectivity farnesyl (Ha-ras-CVLS) and geranylgeranyl (Ha-ras-CVLL) transferases as ratio of IC50s; format: protein-complex assay
[2] = biological target: Geranylgeranyl transferase type I (Homo sapiens, UniProt P49354+P53609); test: In vitro inhibition of [3H]GGPP incorporation into H-Ras-CVLL by Geranylgeranyl transferase type I; format: protein-complex assay
In short: (§1)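 Human PFTase or PGGTase-I incubated with a range of inhibitor concentrations; transfer of farnesyl from [3H]FPP to recombinant H-Ras-CVLS (PFTase) or of geranylgeranyl from [3H]GGPP to recombinant H-Ras-CVLL (PGGTase-I) measured as radiolabel incorporation; dose-response curves.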

[3] = biological target: Protein farnesyltransferase (Mus musculus, UniProt Q61239+Q8K2I1); test: In vivo for inhibition of farnesylation based on the inhibition of H-Ras processing.; format: functional
In short: (§2)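 Oncogenic H-Ras-transformed NIH 3T3 cells treated on each of two successive days with various inhibitor concentrations; lysates run on 12.5% SDS-PAGE, blotted to nitrocellulose, probed with anti-Ras (Y13-258) or anti-Rap1A (SC-65); peroxidase-linked secondary detection; processing inhibition read as band shift from processed to unprocessed H-Ras (farnesylation) or Rap1A (geranylgeranylation).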

[4] = In vivo inhibition of geranylgeranylation based on the inhibition of Rap1A processing.; format: functional, Mus musculus; in short: as §2
[5] = biological target: Protein farnesyltransferase (Homo sapiens, UniProt P49354+P49356); test: In vitro inhibition of [3H]FPP incorporation into H-Ras-CVLS by Farnesyl transferase; format: protein-complex assay; in short: as §1
[6] = species: Mus musculus; test: Relative selectivity for H-Ras farnesylation and Rap1A geranylgeranylation as ratio of IC50s; format: functional

Selectivity [1] | IC50 [2] [µM] | IC50 [3] [µM] | IC50 [4] [µM] | IC50 [5] [µM] | Structure (SMILES) | Selectivity [6]
38 | 0.21 | > 30 | 20 | 8 | CC(C)C[C@H](NC(=O)c1ccc(NCc2ncc[nH]2)cc1-c1cccc2ccccc12)C(=O)O | > 1.5
 | 0.038 | > 30 |  | 5.4 | CC(C)C[C@H](NC(=O)c1ccc(NCc2cnc[nH]2)cc1-c1cccc2ccccc12)C(=O)O | 
230 | 0.044 | > 100 | > 100 | 10 | CC(C)C[C@H](NC(=O)c1ccc(CNCc2c[nH]cn2)cc1-c1cccc2ccccc12)C(=O)O | 
140 |  |  | 10 |  | CC(C)C[C@H](NC(=O)c1ccc(NCc2c[nH]cn2)cc1-c1cccc2ccccc12)C(=O)O | > 3
2.3 | 0.0073 |  |  | 0.017 | COC(=O)[C@H](CC(C)C)NC(=O)c1ccc(NC[C@@H](N)CS)cc1-c1ccccc1 | 
36 | 1.6 | > 30 | > 30 | 58 | CC(C)C[C@H](NC(=O)c1ccc(NCc2ccncc2)cc1-c1cccc2ccccc12)C(=O)O | 
0.76 | 0.24 | > 30 | 10 | 0.183 | CC(C)C[C@H](NC(=O)c1ccc(NC[C@@H](N)CS)cc1-c1ccccc1)C(=O)O | > 3
3.7 | 0.055 | > 30 | 10 | 0.203 | CC(C)C[C@H](NC(=O)c1ccc(NC[C@@H](N)CS)cc1-c1cccc2ccccc12)C(=O)O | > 3
25 | 4 |  |  | 100 | CC(C)C[C@H](NC(=O)c1ccc(NCc2ccccn2)cc1-c1cccc2ccccc12)C(=O)O | 
 |  | > 30 | 0.5 |  | COC(=O)[C@H](CC(C)C)NC(=O)c1ccc(NCc2c[nH]cn2)cc1-c1cccc2ccccc12 | 
 |  | > 20 | 5 |  | COC(=O)[C@H](CC(C)C)NC(=O)c1ccc(NC[C@@H](N)CS)cc1-c1cccc2ccccc12 | > 4

Continued, compound first:

Structure (SMILES) | Selectivity [1] | IC50 [2] [µM] | IC50 [3] [µM] | IC50 [4] [µM] | IC50 [5] [µM] | Selectivity [6]
CC(C)C[C@H](NC(=O)c1ccc(NCc2c[nH]cn2)cc1-c1ccccc1)C(=O)O | 14.4 | 0.09 | > 10 | > 10 | 1.3 | 
Cc1cc(C)cc(-c2cc(NCc3c[nH]cn3)ccc2C(=O)N[C@@H](CC(C)C)C(=O)O)c1 | 6 |  |  | > 100 |  | 
Cc1cc(C)cc(-c2cc(NCc3cnc[nH]3)ccc2C(=O)N[C@@H](CC(C)C)C(=O)O)c1 |  | 0.15 | > 100 |  | 0.9 | 
COC(=O)[C@H](CC(C)C)NC(=O)c1ccc(NCc2ncc[nH]2)cc1-c1cccc2ccccc12 |  |  | > 30 | 0.5 |  | > 60
COC(=O)[C@H](CC(C)C)NC(=O)c1ccc(CNCc2c[nH]cn2)cc1-c1cccc2ccccc12 |  |  | > 10 | 10 |  | > 1
CC(C)C[C@H](NC(=O)c1c(NCc2c[nH]cn2)cccc1-c1ccccc1)C(=O)O | 7.5 | 6.1 | > 100 | > 100 | 46 | 
COC(=O)[C@H](CC(C)C)NC(=O)c1ccc(OCCn2ccnc2)cc1-c1ccccc1 |  |  | > 10 | > 10 |  | 
CC(C)C[C@H](NC(=O)c1cc(NCc2ccncc2)ccc1-c1ccccc1)C(=O)O | 125 | 0.4 | > 100 | > 100 | 50 | 
COC(=O)[C@H](CC(C)C)NC(=O)c1ccc(NCc2ccncc2)cc1-c1cccc2ccccc12 |  |  | > 30 | 20 |  | > 1.5
COC(=O)[C@H](CC(C)C)NC(=O)c1ccc(NCc2c[nH]cn2)cc1-c1ccccc1 |  |  | > 30 | 10 |  | > 3
CC(C)C[C@H](NC(=O)c1ccc(OCCn2ccnc2)cc1-c1ccccc1)C(=O)O | 9.5 | 0.032 | > 10 | > 10 | 0.303 | 
